pIC50: −log10 of the molar value.
How the values were obtained:
[1] = target: T1, Prostaglandin G/H synthase 1 (Ovis aries, UniProt P05979); test: Inhibition of ovine COX1 after 2 mins by EIA
T1 sequence (P05979 whole entry): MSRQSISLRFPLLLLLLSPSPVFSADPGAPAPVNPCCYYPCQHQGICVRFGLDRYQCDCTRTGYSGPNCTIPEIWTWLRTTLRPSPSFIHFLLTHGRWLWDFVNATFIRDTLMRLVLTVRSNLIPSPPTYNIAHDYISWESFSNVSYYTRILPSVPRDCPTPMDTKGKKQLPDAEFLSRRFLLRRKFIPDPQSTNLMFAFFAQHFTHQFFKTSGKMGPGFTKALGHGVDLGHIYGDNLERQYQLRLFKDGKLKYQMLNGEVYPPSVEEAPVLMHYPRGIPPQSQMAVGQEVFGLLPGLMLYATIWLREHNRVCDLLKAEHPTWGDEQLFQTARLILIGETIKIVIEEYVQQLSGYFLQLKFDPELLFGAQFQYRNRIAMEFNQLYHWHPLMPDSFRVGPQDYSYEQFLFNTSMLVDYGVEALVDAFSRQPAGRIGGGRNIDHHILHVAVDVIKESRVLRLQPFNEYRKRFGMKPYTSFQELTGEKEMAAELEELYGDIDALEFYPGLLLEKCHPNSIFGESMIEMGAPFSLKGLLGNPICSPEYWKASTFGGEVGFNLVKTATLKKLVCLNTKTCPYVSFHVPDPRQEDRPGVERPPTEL

[2] = target: T2, Prostaglandin G/H synthase 2 (Homo sapiens, UniProt P35354); test: Inhibition of human recombinant COX2 after 2 mins by EIA
T2 sequence (P35354 whole entry): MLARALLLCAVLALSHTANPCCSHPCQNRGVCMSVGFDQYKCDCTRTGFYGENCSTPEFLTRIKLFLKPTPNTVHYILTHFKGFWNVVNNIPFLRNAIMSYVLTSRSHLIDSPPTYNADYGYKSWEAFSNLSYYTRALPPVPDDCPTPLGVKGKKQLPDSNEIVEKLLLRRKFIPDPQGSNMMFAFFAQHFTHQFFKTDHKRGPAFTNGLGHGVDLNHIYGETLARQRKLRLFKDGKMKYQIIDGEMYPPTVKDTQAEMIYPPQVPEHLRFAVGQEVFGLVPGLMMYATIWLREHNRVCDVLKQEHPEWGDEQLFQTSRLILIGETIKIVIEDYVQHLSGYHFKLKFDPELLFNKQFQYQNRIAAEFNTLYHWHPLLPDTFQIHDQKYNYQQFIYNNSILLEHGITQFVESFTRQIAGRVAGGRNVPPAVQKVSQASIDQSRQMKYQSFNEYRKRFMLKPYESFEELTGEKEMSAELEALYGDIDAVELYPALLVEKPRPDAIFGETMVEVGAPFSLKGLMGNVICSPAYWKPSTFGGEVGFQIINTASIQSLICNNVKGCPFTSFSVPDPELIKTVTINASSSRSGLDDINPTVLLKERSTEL

[3] = Selectivity index, ratio of IC50 for ovine COX1 to IC50 for human recombinant COX2
In short: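 Fluorescent screening kit with ovine COX-1 or human recombinant COX-2, heme and ADHP substrate in 0.1 M Tris-HCl pH 8.0 with 5 mM EDTA and 2 mM phenol. Compounds in DMSO tested at 0.01-100, 5 min at 37 °C. Arachidonic acid added; reaction stopped with HCl after 2 min. Resorufin read at ex 535/em 590 nm. IC50 from triplicate concentration-inhibition curves; SI = COX-1 IC50/COX-2 IC50.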

Rattus norvegicus [4] = test: Antiinflammatory activity in po dosed albino rat assessed as inhibition of carrageenan-induced paw edema administered 1 hr prior challenge measured 2 hrs post challenge; type: functional
In short: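 Male Charles Foster albino rats, 150-200 g, n = 6 per group. Compounds suspended in 0.5% methyl cellulose, given orally at 50, 100 and 200 mg/kg; reference drugs at 25, 50 and 100 mg/kg. 1 h later, 0.2 mL of 1% carrageenan in 0.9% NaCl injected into the right hind paw.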

Rattus norvegicus [5] = test: Ulcerogenic activity in po dosed albino rat at 200 mg/kg, po administered intragastrically measured after 3 hrs; type: toxicity, organism-based; parameters: dose 200 mg/kg, route oral; settings: in vivo
In short: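 Rats of 180-200 g, 6 per group, fasted 24 h, dosed intragastrically at 200 mg/kg. Killed 3 h later; stomachs opened along the lesser curvature. Each hemorrhagic lesion measured along its maximum length and ranked. Lesion lengths summed to give the ulcer index, reported as mean ± SEM.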

Mus musculus [6] = test: Analgesic activity in mouse assessed as inhibition of acetic acid-induced writhing at 100 mg/kg, po administered 60 mins prior challenge measured for 5 to 10 mins post acetic acid challenge relative to control; type: functional
In short: (§1)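 Groups of 6 mice given saline, test compound (200 mg/kg) or aspirin (100 mg/kg) orally. 60 min later, 0.6% acetic acid injected i.p. Writhes per mouse counted between 5 and 10 min after injection. Percent inhibition of writhes calculated against the saline control group.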

Mus musculus [7] = test: Analgesic activity in mouse assessed as inhibition of acetic acid-induced writhing at 200 mg/kg, po administered 60 mins prior challenge measured for 5 to 10 mins post acetic acid challenge relative to control; type: functional; in short: as §1

| Compound | pIC50 [1] | pIC50 [2] | Ratio IC50 [3] | ED50 (Rattus norvegicus [4]) | Activity (Rattus norvegicus [5]) | inhibition in vivo at 100 mg/kg (Mus musculus [6]) | inhibition in vivo at 200 mg/kg (Mus musculus [7]) |
| --- | --- | --- | --- | --- | --- | --- | --- |
| Clc1ccc(-c2nnc(-c3cn(-c4ccccc4)nc3-c3ccc(Cl)cc3)o2)cc1 | < 4.00 | 5.06 | > 11.5 | 199 mg/kg |  |  |  |
| Cc1ccc(-c2cc(C(F)(F)F)nn2-c2ccc(S(N)(=O)=O)cc2)cc1 [CELECOXIB] |  |  |  | 81.7 mg/kg |  |  |  |
| Cc1ccc(-c2nn(-c3ccccc3)cc2-c2nnc(-c3ccccc3)o2)cc1 | < 4.00 | 4.60 | > 4 |  |  |  |  |
| Cc1ccc(-c2nn(-c3ccccc3)cc2-c2nnc(-c3ccc(Cl)cc3)o2)cc1 | < 4.00 | 4.24 | > 1.7 |  |  |  |  |
| CC(=O)Oc1ccccc1C(=O)O [ASPIRIN] |  |  |  |  | Toxic | 72.2% |  |
| Fc1ccc(-c2nn(-c3ccccc3)cc2-c2nnc(-c3ccccc3)o2)cc1 | < 4.00 | 5.19 | > 15.4 | 175 mg/kg |  |  |  |
| c1ccc(-c2nnc(-c3cn(-c4ccccc4)nc3-c3ccccc3)o2)cc1 | < 4.00 | 5.82 | > 67 | 125 mg/kg |  |  |  |
| O=C(O)Cc1ccccc1Nc1c(Cl)cccc1Cl [DICLOFENAC] |  |  |  | 110 mg/kg |  |  |  |
| O=[N+]([O-])c1ccc(-c2nn(-c3ccccc3)cc2-c2nnc(-c3ccc(Cl)cc3)o2)cc1 | < 4.00 | 5.92 | > 83.3 | 167 mg/kg |  |  |  |
| Brc1ccc(-c2nn(-c3ccccc3)cc2-c2nnc(-c3ccccc3)o2)cc1 | < 4.00 | < 4.00 | > 1 |  |  |  |  |
| Brc1ccc(-c2nn(-c3ccccc3)cc2-c2nnc(-c3ccncc3)o2)cc1 | < 4.00 | 4.41 | > 2.6 |  |  |  |  |
| O=[N+]([O-])c1ccc(-c2nn(-c3ccccc3)cc2-c2nnc(-c3ccncc3)o2)cc1 | < 4.00 | 6.30 | > 200 | 72.6 mg/kg |  |  |  |
| COc1ccc(-c2nn(-c3ccccc3)cc2-c2nnc(-c3ccc(Cl)cc3)o2)cc1 | < 4.00 | 4.17 | > 1.5 |  |  |  |  |
| Fc1ccc(-c2nn(-c3ccccc3)cc2-c2nnc(-c3ccc(Cl)cc3)o2)cc1 | < 4.00 | 5.26 | > 18.2 | 182 mg/kg |  |  |  |
| c1ccc(-c2nn(-c3ccccc3)cc2-c2nnc(-c3ccncc3)o2)cc1 | < 4.00 | 4.95 | > 9 |  |  |  |  |

Continued, in another order:

| pIC50 [1] | pIC50 [2] | Ratio IC50 [3] | Compound | ED50 (Rattus norvegicus [4]) | Activity (Rattus norvegicus [5]) | inhibition in vivo at 100 mg/kg (Mus musculus [6]) | inhibition in vivo at 200 mg/kg (Mus musculus [7]) |
| --- | --- | --- | --- | --- | --- | --- | --- |
| < 4.00 | 4.30 | > 2 | Clc1ccc(-c2nnc(-c3cn(-c4ccccc4)nc3-c3ccc(Br)cc3)o2)cc1 |  |  |  |  |
| < 4.00 | 4.38 | > 2.4 | COc1ccc(-c2nn(-c3ccccc3)cc2-c2nnc(-c3ccncc3)o2)cc1 |  |  |  |  |
| < 4.00 | 4.28 | > 1.9 | Cc1ccc(-c2nn(-c3ccccc3)cc2-c2nnc(-c3ccncc3)o2)cc1 |  |  |  |  |
| < 4.00 | < 4.00 | > 1 | COc1ccc(-c2nn(-c3ccccc3)cc2-c2nnc(-c3ccccc3)o2)cc1 |  |  |  |  |
| < 4.00 | 5.33 | > 21 | Clc1ccc(-c2nn(-c3ccccc3)cc2-c2nnc(-c3ccccc3)o2)cc1 | 171 mg/kg |  |  |  |
| < 4.00 | 4.42 | > 2.6 | Clc1ccc(-c2nnc(-c3cn(-c4ccccc4)nc3-c3ccccc3)o2)cc1 |  |  |  |  |
| < 4.00 | 5.64 | > 43 | Fc1ccc(-c2nn(-c3ccccc3)cc2-c2nnc(-c3ccncc3)o2)cc1 | 123 mg/kg |  |  |  |
| < 4.00 | 6.51 | > 222 | O=[N+]([O-])c1ccc(-c2nn(-c3ccccc3)cc2-c2nnc(-c3ccccc3)o2)cc1 | 74.3 mg/kg | Non-toxic |  | 67.3% |
| < 4.00 | 5.36 | > 23 | Clc1ccc(-c2nn(-c3ccccc3)cc2-c2nnc(-c3ccncc3)o2)cc1 | 167 mg/kg |  |  |  |
